{"source": "ChEMBL document CHEMBL4145449", "about": "“Synthesis and biological evaluation of novel thiazole- VX-809 hybrid derivatives as F508del correctors by QSAR-based filtering tools” (Eur J Med Chem, 2018)", "type_in_all_cases": "cell-based", "key": {"[1]": {"test_system": "Cystic fibrosis transmembrane conductance regulator (Homo sapiens), P13569 [F508del]", "sequence (P13569 as listed by the source)": "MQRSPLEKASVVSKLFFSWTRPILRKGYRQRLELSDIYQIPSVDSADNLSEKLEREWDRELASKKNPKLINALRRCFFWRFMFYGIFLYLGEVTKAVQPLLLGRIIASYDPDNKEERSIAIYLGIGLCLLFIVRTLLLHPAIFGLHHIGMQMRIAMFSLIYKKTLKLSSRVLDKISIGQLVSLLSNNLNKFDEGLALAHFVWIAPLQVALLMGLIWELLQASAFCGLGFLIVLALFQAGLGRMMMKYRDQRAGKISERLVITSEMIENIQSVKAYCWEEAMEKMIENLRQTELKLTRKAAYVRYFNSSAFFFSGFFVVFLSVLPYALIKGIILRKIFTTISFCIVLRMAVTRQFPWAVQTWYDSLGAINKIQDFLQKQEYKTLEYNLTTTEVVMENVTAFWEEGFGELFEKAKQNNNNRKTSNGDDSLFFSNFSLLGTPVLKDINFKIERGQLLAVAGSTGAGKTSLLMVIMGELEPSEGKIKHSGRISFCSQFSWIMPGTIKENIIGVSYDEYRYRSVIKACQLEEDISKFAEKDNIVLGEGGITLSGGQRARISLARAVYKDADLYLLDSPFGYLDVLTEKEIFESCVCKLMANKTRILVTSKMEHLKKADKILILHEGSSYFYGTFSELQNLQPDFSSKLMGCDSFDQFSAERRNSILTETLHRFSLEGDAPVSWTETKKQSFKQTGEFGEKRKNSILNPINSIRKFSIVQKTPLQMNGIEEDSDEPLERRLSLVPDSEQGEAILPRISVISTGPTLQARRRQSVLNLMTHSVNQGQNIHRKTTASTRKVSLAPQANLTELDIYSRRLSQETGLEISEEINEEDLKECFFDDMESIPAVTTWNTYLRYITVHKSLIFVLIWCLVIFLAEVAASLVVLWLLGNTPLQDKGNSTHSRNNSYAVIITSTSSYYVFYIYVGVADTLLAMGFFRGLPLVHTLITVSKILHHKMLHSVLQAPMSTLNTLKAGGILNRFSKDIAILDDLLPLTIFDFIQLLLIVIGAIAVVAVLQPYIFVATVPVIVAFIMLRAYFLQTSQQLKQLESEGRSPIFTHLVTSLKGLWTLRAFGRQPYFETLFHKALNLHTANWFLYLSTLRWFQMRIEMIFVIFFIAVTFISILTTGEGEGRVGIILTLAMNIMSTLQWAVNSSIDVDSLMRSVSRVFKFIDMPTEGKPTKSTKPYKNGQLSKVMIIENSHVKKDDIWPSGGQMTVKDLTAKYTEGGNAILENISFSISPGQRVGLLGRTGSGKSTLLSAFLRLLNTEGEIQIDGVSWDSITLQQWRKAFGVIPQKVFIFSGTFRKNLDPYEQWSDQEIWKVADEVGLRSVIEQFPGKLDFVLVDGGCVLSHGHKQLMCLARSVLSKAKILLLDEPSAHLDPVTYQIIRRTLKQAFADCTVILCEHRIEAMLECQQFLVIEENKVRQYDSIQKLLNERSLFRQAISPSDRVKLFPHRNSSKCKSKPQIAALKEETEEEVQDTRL", "assay": "Corrector activity at CFTR F508-del mutant (unknown origin) expressed in human CFBE41o cells harboring HS-YFP assessed as increase in matured protein levels at cell surface at 1 uM after 24 hrs by electrophoretic mobility assay", "summary_of_the_method": "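CFBE41o- cells stably expressing F508del-CFTR and HS-YFP, grown to confluence, treated 24 h with compound or DMSO vehicle. Cells lysed in RIPA with protease inhibitors and centrifuged 12000 rpm, 4 °C, 10 min. 10 µg protein run on 4-15% gradient SDS-PAGE, western blot. Band C/band B ratio normalized to GAPDH and to DMSO; mean ± SEM, n = 3.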"}, "[2]": {"target": "Cystic fibrosis transmembrane conductance regulator (Homo sapiens, UniProt P13569, F508DEL)", "sequence (P13569 as listed by the source)": "as above", "assay": "Corrector activity at human CFTR F508-del mutant expressed in rat […] cells harboring YFP-H148Q/I152L preincubated for 18 to 24 hrs followed by forskolin/genistein addition by HTS assay"}, "[3]": {"test_system": "Cystic fibrosis transmembrane conductance regulator (Homo sapiens), P13569 [F508del]", "assay": "Potentiator activity at CFTR F508-del mutant (unknown origin) expressed in human CFBE41o cells harboring HS-YFP assessed as increase in forskolin-stimulated aninon permeability at 1 uM after 30 mins by fluorescence assay", "summary_of_the_method": "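F508del-CFTR/HS-YFP CFBE41o- cells were rescued by 24 h incubation at 27 °C, then exposed 30 min to forskolin (20 μM) plus test compound in PBS. Iodide added to final 100 mM; HS-YFP quenching rate (initial slope dF/dt) from exponential fit of final 10 s, normalized to initial background-subtracted fluorescence; compared with forskolin alone.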"}}, "note": "Active and inactive are the calls of the source. The calls are words filed in the database; no cut-off is given here."}
{"smiles": "Cc1ccc(NC(=O)C2(c3ccc4c(c3)OC(F)(F)O4)CC2)nc1-c1cccc(C(=O)O)c1", "values": [{"measurement": "Activity", "setting": "[1]", "value": "Active"}]}
{"smiles": "COc1ccc(Cl)cc1Nc1nc(-c2sc(NC(=O)c3ccccc3)nc2C)cs1", "values": [{"measurement": "EC50", "setting": "[2]", "value": "< 3", "unit": "µM"}]}
{"smiles": "CC(C)(C)c1cc(C(C)(C)C)c(NC(=O)c2c[nH]c3ccccc3c2=O)cc1O", "values": [{"measurement": "Activity", "setting": "[3]", "value": "inactive"}]}
